{"data": "Assay results pooled from the literature", "target": "Cyclin-dependent kinase 18 (CDK18, Homo sapiens, UniProt Q07002)", "note": "Lines come from different studies, so protocols differ."}
{"SMILES": "F[C@@H]1CCN(c2nccc(-c3cnn4ncccc34)n2)C1", "assay": "binding", "conditions": "1 µM", "remaining binding [%]": 86}
{"SMILES": "Nc1ncc2c(n1)-c1c([nH]c3ccc(C#CC4CC4)cc13)CCCC2", "assay": "binding, competition with immobilised ligand", "conditions": "1 µM", "remaining binding [%]": 100}
{"SMILES": "CC1=C(C#N)[C@@H](c2ccc3[nH]nc(C)c3c2)C(C#N)=C(c2ccc(Cl)cc2)N1", "assay": "cell-free assay, competition with immobilised ligand", "conditions": "1 µM", "remaining binding [%]": 100}
{"SMILES": "Cc1cnc(Nc2ccc(C(=O)N3CCC(N4CCCC4)CC3)cc2)nc1-c1cc2ccccc2s1", "assay": "binding, competition with immobilised ligand", "conditions": "1 µM", "remaining binding [%]": 100}
{"SMILES": "CN1CCN(c2ccc(Nc3nccc(-c4cccc([N+](=O)[O-])c4)n3)cc2C(F)(F)F)CC1", "assay": "binding", "conditions": "10 µM", "remaining binding [%]": 56}
{"SMILES": "O=c1nc(-c2ccccn2)sc2ccccc12", "assay": "binding, competition with immobilised ligand", "conditions": "1 µM", "remaining binding [%]": 94}
{"SMILES": "C[C@@H]1CCN(c2nccc(-c3cnn4ncccc34)n2)C1", "assay": "binding", "conditions": "1 µM", "remaining binding [%]": 100}
{"SMILES": "CN(c1ccnc(CNc2nc(Nc3ccc4c(c3)CC(=O)N4)ncc2C(F)(F)F)n1)S(C)(=O)=O", "assay": "cell-free assay, competition with immobilised ligand", "conditions": "1 µM", "remaining binding [%]": 100}
{"SMILES": "C[C@@H](c1ccc(-n2cnc3c(N)ncnc32)cc1)N1CCc2nn(C)c(Cc3ccccc3)c2C1=O", "assay": "binding, competition with immobilised ligand", "conditions": "0.1 µM", "remaining binding [%]": 100}
{"SMILES": "FC(F)(F)Oc1cccc(-c2cnc3ccc(-c4ccncc4)nn23)c1", "assay": "cell-free assay, competition with immobilised ligand", "conditions": "5 µM", "remaining binding [%]": 46}
{"SMILES": "COc1ccnn2ncc(-c3ccnc(N(C)C)n3)c12", "assay": "binding", "conditions": "1 µM", "remaining binding [%]": 100}
{"SMILES": "CNC(=O)[C@@H]1CC[C@@H](n2c(-c3ccc4cnccc4c3)nc3ccc(C(=O)NCc4cccc(C(N)=O)c4)cc32)C1", "assay": "binding, competition with immobilised ligand", "conditions": "1 µM", "remaining binding [%]": 100}
{"SMILES": "N[C@H]1CCN(c2nccc(-c3cnn4ncccc34)n2)C1", "assay": "binding", "conditions": "1 µM", "remaining binding [%]": 100}
{"SMILES": "O=C(c1ccc(Nc2nccc(-c3cc4ccccc4s3)n2)cc1)N1CCC(N2CCCC2)CC1", "assay": "binding, competition with immobilised ligand", "conditions": "1 µM", "remaining binding [%]": 100}
{"SMILES": "CCOC(=O)c1cc2cc(-c3cc(C(=O)NCc4ccc(C(=O)O)cc4)nn3C)ccc2[nH]1", "assay": "cell-free assay, competition with immobilised ligand", "conditions": "0.1 µM", "remaining binding [%]": 100}
{"SMILES": "Cc1cnn2ncc(-c3ccnc(N(C)C)n3)c2c1", "assay": "binding", "conditions": "1 µM", "remaining binding [%]": 100}
{"SMILES": "CN(C)C(=O)Cn1cc(-c2nc(C3(c4ccc(-c5cnc(N)nc5)cc4)CC3)no2)cn1", "assay": "cell-free assay, competition with immobilised ligand", "conditions": "1 µM", "remaining binding [%]": 83}
{"SMILES": "O=C(c1ccc(Nc2ncc(Cl)c(-c3cc4ccccc4s3)n2)cc1)N1CCC(N2CCCC2)CC1", "assay": "binding, competition with immobilised ligand", "conditions": "1 µM", "remaining binding [%]": 64}
{"SMILES": "C[C@H](c1cccc(C#N)c1)n1cc(Cl)cc(C(N)=O)c1=N", "assay": "cell-free assay, competition with immobilised ligand", "conditions": "1 µM", "remaining binding [%]": 100}
{"SMILES": "CN(C)c1nccc(-c2cnc3ncccn23)n1", "assay": "binding", "conditions": "1 µM", "remaining binding [%]": 100}
{"SMILES": "O=C(NCC1CCOCC1)c1n[nH]cc1NC(=O)c1c(F)cccc1F", "assay": "binding, competition with immobilised ligand", "conditions": "1 µM", "remaining binding [%]": 86}
{"SMILES": "CNC(=O)Nc1ccc2c(c1)[C@@]1(CC2)OC(=O)N(CC(=O)N(Cc2ccc(F)cc2)[C@@H](C)C(F)(F)F)C1=O", "assay": "cell-free assay, competition with immobilised ligand", "conditions": "1 µM", "remaining binding [%]": 100}
{"SMILES": "c1cncc(-c2cccc(Nc3nccc(NC4CCCCC4)n3)c2)c1", "assay": "binding, competition with immobilised ligand", "conditions": "10 µM", "remaining binding [%]": 100}
